Source: PubChem BioAssay (Broad Institute)
In the library only some 3.6% were active in any assay of this set; here they are far more common.
CSC inhib: cancer stem cell inhibition; cancer stem cell-like cells viability, luminescence; inhibition, % at 7.5 µM; 300,000 compounds, 1.1% hits; AID 2717; in the data active = inhibition above about 75%; tested in HMLE shEcad cells
PfHsp90 set2: inhibits growth of yeast expressing Plasmodium falciparum Hsp90 | inhibition, % at 9.4 µM | S. cerevisiae expressing PfHsp90, BacTiter-Glo ATP, 48 h; yeast lacking PDR1 and PDR3 efflux regulators | 310,000 compounds, 0.32% hits;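 active = every replicate shows inhibition above about 80%, whatever the replicate mean, limit read from the data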
Beta cell apopt: blocks beta cell apoptosis. INS-1E cytokine-induced death, ATP luminescence, 48 h; percent of positive-control rescue, neutral wells zero. protection from apoptosis, % (concentration not given with the values). 300,000 compounds, 0.8% hits. AID 435005;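 active = Every replicate reaches about 75%, or at least half do and their mean reaches it too, limit read from the data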;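 note: higher means more ATP so stronger rescue from cytokine killing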
T cruzi inh: blocks replication of Trypanosoma cruzi; T. cruzi beta-gal in NIH3T3, luminescence, 90 h; inhibition, % (concentration not given with the values); 300,000 compounds, 1.4% hits; AID 1885;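 active = mean inhibition across valid replicates above about 55%, limit read from the data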;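 note: signal also drops with host cell toxicity which is not excluded here; higher percent means less beta-gal luminescence so fewer parasites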
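Material: NIH/3T3 host cells with β-galactosidase reporter T. cruzi; Input: 5,000 host fibroblasts per well; Medium: DMEM, 2% fetal bovine serum; Compound: 50 nL DMSO compound solution per well; Schedule: 3 h host attachment, then at least 90 h co-culture; Detection: luminescent β-galactosidase signal after 60 min lysis.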
HIF activator: HIF pathway transcriptional activation | AID 1910 | U2OS HRE-luciferase reporter, luminescence; normalized: DMSO 0%, desferrioxamine 100% | activation, % at 7.5 µM (by protocol) | 300,000 compounds, 0.32% hits;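 active = mean activation of at least 10% of the iron chelator positive control signal, with at least half of replicates also reaching 10%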
SKKanGAS inh: blocks kanamycin growth of S. pyogenes SKKanGAS strain. BacTiter-Glo, 6 h. inhibition, % at 7.5 µM. 300,000 compounds, 1.3% hits;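 active = mean replicate score, as percent of positive control median, at least 50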;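 note: strain carries kanamycin resistance gene driven by streptokinase promoter and grows in 40 µg/ml kanamycin; loss of luminescence reflects streptokinase promoter inhibition or plain growth inhibition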
Each line names hits and unclear results; the compound was inactive in the other large screens.

O=C(NCc1ccncc1)c1cccc(S(=O)(=O)Nc2ccc(SC(F)F)cc2)c1	none (no result: PfHsp90 set2)
CCN(C[C@H]1N[C@@](Cc2ccccc2)(C(=O)OC)[C@H]2C(=O)N(Cc3ccccc3)C(=O)[C@@H]12)C(=O)C1CCCCC1	none (no result: CSC inhib, Beta cell apopt, T cruzi inh, HIF activator, SKKanGAS inh)
COc1cnc(-c2ccccn2)nc1N(C)c1ccccc1	CSC inhib 98, Beta cell apopt 92, T cruzi inh 66, HIF activator 114, SKKanGAS inh 72
CC(NCc1cccc(OCc2ccccc2)c1)C(O)c1ccccc1 (centres undefined)	none
O=C(Nc1ccc(N2CCCCC2)cc1)c1cc([N+](=O)[O-])cc([N+](=O)[O-])c1	T cruzi inh 60.1
CC(=O)c1c(C)[nH]c(C(=O)COc2cc(C)ccc2C(C)C)c1C	Beta cell apopt 103
Cc1cc(N2CCN(C)CC2)ccc1NC(=O)c1c2c(nc3ccccc13)CCN(Cc1ccccc1)C2	Beta cell apopt 98.8, T cruzi inh 58.0
Cc1cc(=O)[nH]c(N/N=C/c2ccc(-c3ccc(F)cc3)o2)n1	CSC inhib 75.3
CCc1ccc(NC(=O)C2C3CCC(O3)C2C(=O)O)cc1 (centres undefined)	none
CCN1C(=O)CS/C1=N\S(=O)(=O)c1ccc(Cl)cc1	none (no result: PfHsp90 set2)
COc1ccc(/C=C(\NC(=O)c2ccco2)C(=O)NCc2ccco2)cc1	none
Cc1cc(/C=C2\C(=N)N3N=C(S(C)(=O)=O)SC3=NC2=O)c(C)n1Cc1ccccc1	SKKanGAS inh 53.6 (no result: CSC inhib)
O=C(CCCn1cnc([N+](=O)[O-])n1)Nc1ccc(Cl)cc1Cl	T cruzi inh 58
COc1ccc(-c2sc3ccccc3c2C#Cc2cncn2C)cc1	CSC inhib 137.7 (no result: T cruzi inh, HIF activator, SKKanGAS inh)
CCC(=O)Nc1ccc(Cl)c(-c2nc3ncccc3o2)c1	none (no result: Beta cell apopt)
CCCCCCSc1cc(-c2nc3ccc(Cl)cn3c2NC2CCCCC2)ccc1OC	none
CCn1c(SCC#N)nc2ccccc2c1=O	none
O=C(Nc1ncc(Cc2ccc(SC(F)F)cc2)s1)c1ccc(OC(F)F)cc1	CSC inhib 75
O=C(COC(=O)c1cc[n+]([O-])cc1)Nc1cccc(Br)c1	none (no result: CSC inhib, Beta cell apopt, T cruzi inh, HIF activator, SKKanGAS inh)
O=[N+]([O-])c1cc([N+](=O)[O-])c2cccnc2c1Oc1ccccc1O	none
COC(=O)C1=C(C)OC(N)=C(C#N)C1c1cccnc1 (centres undefined)	none
O=[N+]([O-])c1c(Nc2ccccc2O)cc(Cl)c2nonc12	T cruzi inh 59
CCCNC(=O)c1ccc(N2CCC3(CC2)CC(c2ccccc2)=NO3)c(NC(=O)c2ccco2)c1	SKKanGAS inh 49.8
CC(C)(C)N/N=C1\CC(c2ccccc2)Oc2ccccc21 (centres undefined)	SKKanGAS inh 73 (no result: CSC inhib)
Cc1ccc2nc(N(CCCN(C)C)C(=O)CN3C(=O)c4ccccc4C3=O)sc2c1	T cruzi inh 61.2
CC1=C(C(=O)N2CCc3ccccc32)C2(CCC(C)CC2)OC1=O (centres undefined)	T cruzi inh 60 (no result: SKKanGAS inh)
COCCNC(=O)c1sc2nc(-c3ccccc3)cn2c1C	HIF activator 71.0
COC(=O)[C@@]12CCCCN1[C@H](c1ccc(-c3cccc(Cl)c3)c(OC)c1)[C@@H]1C(=O)N(C)C(=O)[C@@H]12	T cruzi inh 56
O=C(Nc1ccc(S(=O)(=O)N2CCOCC2)cc1)c1ccc(CN2CCc3ccccc3C2)cc1	Beta cell apopt 123 (no result: PfHsp90 set2)
O=C(Nc1cccc(NC(=O)c2ccc(-c3ccc(Br)cc3)o2)c1)c1ccco1	T cruzi inh 57.9
Cc1[nH]nc2c1C(c1ccoc1)C(C#N)=C(N)O2 (centres undefined)	none
Cc1cc(C)cc(C(=O)N2CCCCC2)c1	none (no result: CSC inhib, Beta cell apopt, T cruzi inh, HIF activator, SKKanGAS inh)
Cc1cccc(/C=N/NC(=O)c2c(-c3ccccc3)noc2C)c1O	Beta cell apopt 92.3, HIF activator 16.1
